Data: ChEMBL document CHEMBL1145884, “Synthesis and biological activity of novel 1beta-methylcarbapenems with oxyiminopyrrolidinylamide moiety” (2003)
Converted amounts (≈) assume the structure as drawn.

What follows are compounds tested on Salmonella typhimurium (assay: Compound was evaluated for its antibacterial activity against Salmonella Typhimurium 2). Conditions: Salmonella enterica.
Format: functional, Salmonella enterica subsp. enterica serovar Typhimurium

| Structure (SMILES) | MIC [µg/mL] |
| --- | --- |
| C[C@@H](O)[C@H]1C(=O)N2C(C(=O)O)=C(S[C@@H]3CN[C@H](C(=O)N4CC/C(=N/O)C4)C3)[C@H](C)[C@H]12 | 0.03 (≈ 0.0684 µM) |

The compounds below were run on Klebsiella pneumoniae (assay: Compound was evaluated for its antibacterial activity against Klebsiella pneumoniae 4 ESBL). Conditions: not given.
Format: functional

| Structure (SMILES) | MIC [µg/mL] |
| --- | --- |
| C[C@@H](O)[C@H]1C(=O)N2C(C(=O)O)=C(S[C@@H]3CN[C@H](C(=O)N4CC/C(=N/O)C4)C3)[C@H](C)[C@H]12 | 0.03 (≈ 0.0684 µM) |

What follows are compounds tested on Escherichia coli (assay: Compound was evaluated for its antibacterial activity against Escherichia coli ATCC 25922). Conditions: not given.
Format: functional

| Structure (SMILES) | MIC [µg/mL] |
| --- | --- |
| C[C@@H](O)[C@H]1C(=O)N2C(C(=O)O)=C(S[C@@H]3CN[C@H](C(=O)N4CC/C(=N/O)C4)C3)[C@H](C)[C@H]12 | 0.016 (≈ 0.0365 µM) |

The compounds below were run on Klebsiella pneumoniae (assay: Compound was evaluated for its antibacterial activity against Klebsiella pneumoniae 6 ESBL). Conditions: not given.
Format: functional

| Structure (SMILES) | MIC [µg/mL] |
| --- | --- |
| C[C@@H](O)[C@H]1C(=O)N2C(C(=O)O)=C(S[C@@H]3CN[C@H](C(=O)N4CC/C(=N/O)C4)C3)[C@H](C)[C@H]12 | 0.03 (≈ 0.0684 µM) |

These compounds were tested on Enterobacter cloacae (assay: Antibacterial activity against Enterobacter cloacae 1321E). Conditions: not given.
Format: functional
Procedure, shortened: (§1)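 MIC was determined by agar dilution on Mueller–Hinton medium.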

| Structure (SMILES) | MIC [µg/mL] |
| --- | --- |
| C[C@@H](O)[C@H]1C(=O)N2C(C(=O)O)=C(S[C@@H]3CN[C@H](C(=O)N4CC/C(=N/O)C4)C3)[C@H](C)[C@H]12 | 0.013 (≈ 0.0296 µM) |

The compounds below were run on Escherichia coli (assay: Compound was evaluated for its antibacterial activity against Escherichia coli CCARM 1117 MDR). Conditions: not given.
Format: functional

| Structure (SMILES) | MIC [µg/mL] |
| --- | --- |
| C[C@@H](O)[C@H]1C(=O)N2C(C(=O)O)=C(S[C@@H]3CN[C@H](C(=O)N4CC/C(=N/O)C4)C3)[C@H](C)[C@H]12 | 0.03 (≈ 0.0684 µM) |

These compounds were tested on Shigella flexneri (assay: Compound was evaluated for its antibacterial activity against Shigella flexneri ATCC 9199). Conditions: not given.
Format: functional

| Structure (SMILES) | MIC [µg/mL] |
| --- | --- |
| C[C@@H](O)[C@H]1C(=O)N2C(C(=O)O)=C(S[C@@H]3CN[C@H](C(=O)N4CC/C(=N/O)C4)C3)[C@H](C)[C@H]12 | 0.016 (≈ 0.0365 µM) |

Each compound was assayed on Streptococcus pyogenes (assay: Antibacterial activity against Streptococcus pyogenes 308A). Conditions: not given.
Format: functional

| Structure (SMILES) | MIC [µg/mL] |
| --- | --- |
| C[C@@H](O)[C@H]1C(=O)N2C(C(=O)O)=C(S[C@@H]3CN[C@H](C(=O)N4CC/C(=N/O)C4)C3)[C@H](C)[C@H]12 | 0.013 (≈ 0.0296 µM) |

The compounds below were run on Klebsiella aerogenes (assay: Antibacterial activity against Klebsiella aerogenes 1522E). Conditions: not given.
Format: functional
Procedure, shortened: as §1

| Structure (SMILES) | MIC [µg/mL] |
| --- | --- |
| C[C@@H](O)[C@H]1C(=O)N2C(C(=O)O)=C(S[C@@H]3CN[C@H](C(=O)N4CC/C(=N/O)C4)C3)[C@H](C)[C@H]12 | 0.025 (≈ 0.057 µM) |

These compounds were tested on Escherichia coli (assay: Compound was evaluated for its antibacterial activity against Escherichia coli CCARM 1113 MDR). Conditions: not given.
Format: functional

| Structure (SMILES) | MIC [µg/mL] |
| --- | --- |
| C[C@@H](O)[C@H]1C(=O)N2C(C(=O)O)=C(S[C@@H]3CN[C@H](C(=O)N4CC/C(=N/O)C4)C3)[C@H](C)[C@H]12 | 0.06 (≈ 0.137 µM) |

These compounds were tested on Escherichia coli (assay: Antibacterial activity against Escherichia coli 078). Conditions: not given.
Format: functional
Procedure, shortened: as §1

| Structure (SMILES) | MIC [µg/mL] |
| --- | --- |
| C[C@@H](O)[C@H]1C(=O)N2C(C(=O)O)=C(S[C@@H]3CN[C@H](C(=O)N4CC/C(=N/O)C4)C3)[C@H](C)[C@H]12 | 0.025 (≈ 0.057 µM) |

These compounds were tested on Escherichia coli (assay: Compound was evaluated for its antibacterial activity against Escherichia coli TEM). Conditions: not given.
Format: functional

| Structure (SMILES) | MIC [µg/mL] |
| --- | --- |
| C[C@@H](O)[C@H]1C(=O)N2C(C(=O)O)=C(S[C@@H]3CN[C@H](C(=O)N4CC/C(=N/O)C4)C3)[C@H](C)[C@H]12 | 0.016 (≈ 0.0365 µM) |

The compounds below were run on Salmonella typhimurium (assay: Antibacterial activity against Salmonella Typhimurium). Conditions: Salmonella enterica.
Format: functional, Salmonella enterica subsp. enterica serovar Typhimurium
Procedure, shortened: as §1

| Structure (SMILES) | MIC [µg/mL] |
| --- | --- |
| C[C@@H](O)[C@H]1C(=O)N2C(C(=O)O)=C(S[C@@H]3CN[C@H](C(=O)N4CC/C(=N/O)C4)C3)[C@H](C)[C@H]12 | 0.025 (≈ 0.057 µM) |

What follows are compounds tested on Salmonella enteritidis (assay: Compound was evaluated for its antibacterial activity against […] enteritidis). Conditions: Salmonella enterica.
Format: functional, Salmonella enterica subsp. enterica serovar Enteritidis

| Structure (SMILES) | MIC [µg/mL] |
| --- | --- |
| C[C@@H](O)[C@H]1C(=O)N2C(C(=O)O)=C(S[C@@H]3CN[C@H](C(=O)N4CC/C(=N/O)C4)C3)[C@H](C)[C@H]12 | 0.016 (≈ 0.0365 µM) |

Each compound was assayed on Escherichia coli (assay: Compound was evaluated for its antibacterial activity against Escherichia coli DC 2). Conditions: not given.
Format: functional

| Structure (SMILES) | MIC [µg/mL] |
| --- | --- |
| C[C@@H](O)[C@H]1C(=O)N2C(C(=O)O)=C(S[C@@H]3CN[C@H](C(=O)N4CC/C(=N/O)C4)C3)[C@H](C)[C@H]12 | 0.016 (≈ 0.0365 µM) |

What follows are compounds tested on Pseudomonas aeruginosa (assay: Compound was evaluated for its antibacterial activity against Pseudomonas aeruginosa 2 MDR). Conditions: not given.
Format: functional

| Structure (SMILES) | MIC [µg/mL] |
| --- | --- |
| C[C@@H](O)[C@H]1C(=O)N2C(C(=O)O)=C(S[C@@H]3CN[C@H](C(=O)N4CC/C(=N/O)C4)C3)[C@H](C)[C@H]12 | 8 (≈ 18.2 µM) |

The compounds below were run on Salmonella typhimurium (assay: Compound was evaluated for its antibacterial activity against Salmonella Typhimurium 1). Conditions: Salmonella enterica.
Format: functional, Salmonella enterica subsp. enterica serovar Typhimurium

| Structure (SMILES) | MIC [µg/mL] |
| --- | --- |
| C[C@@H](O)[C@H]1C(=O)N2C(C(=O)O)=C(S[C@@H]3CN[C@H](C(=O)N4CC/C(=N/O)C4)C3)[C@H](C)[C@H]12 | 0.016 (≈ 0.0365 µM) |

What follows are compounds tested on Salmonella typhimurium (assay: Compound was evaluated for its antibacterial activity against Salmonella Typhimurium). Conditions: Salmonella enterica.
Format: functional, Salmonella enterica subsp. enterica serovar Typhimurium

| Structure (SMILES) | MIC [µg/mL] |
| --- | --- |
| C[C@@H](O)[C@H]1C(=O)N2C(C(=O)O)=C(S[C@@H]3CN[C@H](C(=O)N4CC/C(=N/O)C4)C3)[C@H](C)[C@H]12 | 0.03 (≈ 0.0684 µM) |

Each compound was assayed on Klebsiella oxytoca (assay: Compound was evaluated for its antibacterial activity against Klebsiella oxytoca 1082E). Conditions: not given.
Format: functional

| Structure (SMILES) | MIC [µg/mL] |
| --- | --- |
| C[C@@H](O)[C@H]1C(=O)N2C(C(=O)O)=C(S[C@@H]3CN[C@H](C(=O)N4CC/C(=N/O)C4)C3)[C@H](C)[C@H]12 | 0.13 (≈ 0.296 µM) |

The compounds below were run on Klebsiella pneumoniae (assay: Compound was evaluated for its antibacterial activity against Klebsiella pneumoniae 1 ESBL). Conditions: not given.
Format: functional

| Structure (SMILES) | MIC [µg/mL] |
| --- | --- |
| C[C@@H](O)[C@H]1C(=O)N2C(C(=O)O)=C(S[C@@H]3CN[C@H](C(=O)N4CC/C(=N/O)C4)C3)[C@H](C)[C@H]12 | 0.03 (≈ 0.0684 µM) |

These compounds were tested on Salmonella enteritidis (assay: Compound was evaluated for its antibacterial activity against […] enteritidis 1). Conditions: Salmonella enterica.
Format: functional, Salmonella enterica subsp. enterica serovar Enteritidis

| Structure (SMILES) | MIC [µg/mL] |
| --- | --- |
| C[C@@H](O)[C@H]1C(=O)N2C(C(=O)O)=C(S[C@@H]3CN[C@H](C(=O)N4CC/C(=N/O)C4)C3)[C@H](C)[C@H]12 | 0.016 (≈ 0.0365 µM) |

What follows are compounds tested on Escherichia coli (assay: Compound was evaluated for its antibacterial activity against Escherichia coli CCARM 1108 MDR). Conditions: not given.
Format: functional

| Structure (SMILES) | MIC [µg/mL] |
| --- | --- |
| C[C@@H](O)[C@H]1C(=O)N2C(C(=O)O)=C(S[C@@H]3CN[C@H](C(=O)N4CC/C(=N/O)C4)C3)[C@H](C)[C@H]12 | 0.03 (≈ 0.0684 µM) |

What follows are compounds tested on Klebsiella pneumoniae (assay: Compound was evaluated for its antibacterial activity against Klebsiella pneumoniae 5 ESBL). Conditions: not given.
Format: functional

| Structure (SMILES) | MIC [µg/mL] |
| --- | --- |
| C[C@@H](O)[C@H]1C(=O)N2C(C(=O)O)=C(S[C@@H]3CN[C@H](C(=O)N4CC/C(=N/O)C4)C3)[C@H](C)[C@H]12 | 0.016 (≈ 0.0365 µM) |

Each compound was assayed on Salmonella enteritidis (assay: Compound was evaluated for its antibacterial activity against […] enteritidis 2). Conditions: Salmonella enterica.
Format: functional, Salmonella enterica subsp. enterica serovar Enteritidis

| Structure (SMILES) | MIC [µg/mL] |
| --- | --- |
| C[C@@H](O)[C@H]1C(=O)N2C(C(=O)O)=C(S[C@@H]3CN[C@H](C(=O)N4CC/C(=N/O)C4)C3)[C@H](C)[C@H]12 | ≤ 0.008 |

These compounds were tested on Escherichia coli (assay: Compound was evaluated for its antibacterial activity against Escherichia coli CCARM 1114 MDR). Conditions: not given.
Format: functional

| Structure (SMILES) | MIC [µg/mL] |
| --- | --- |
| C[C@@H](O)[C@H]1C(=O)N2C(C(=O)O)=C(S[C@@H]3CN[C@H](C(=O)N4CC/C(=N/O)C4)C3)[C@H](C)[C@H]12 | 0.13 (≈ 0.296 µM) |

These compounds were tested on Escherichia coli (assay: Compound was evaluated for its antibacterial activity against Escherichia coli CCARM 1111 MDR). Conditions: not given.
Format: functional

| Structure (SMILES) | MIC [µg/mL] |
| --- | --- |
| C[C@@H](O)[C@H]1C(=O)N2C(C(=O)O)=C(S[C@@H]3CN[C@H](C(=O)N4CC/C(=N/O)C4)C3)[C@H](C)[C@H]12 | 0.016 (≈ 0.0365 µM) |
